Key:
Assay type in all cases: functional
M14 = test: Growth inhibition of human M14 cells assessed as cell growth at 10 uM after 48 hrs by sulforhodamine B assay; details: M14, 48 h, read-out: Activity
NCI-H522 = test: Growth inhibition of human NCI-H522 cells assessed as cell growth at 10 uM after 48 hrs by sulforhodamine B assay; details: NCI-H522, 48 h, read-out: Activity
UACC-62 = test: Growth inhibition of human UACC62 cells assessed as cell growth at 10 uM after 48 hrs by sulforhodamine B assay; details: UACC-62, 48 h, read-out: Activity
How it was run: (§1)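 Single-dose NCI screen. Tumor lines were cultured in medium with 5% fetal calf serum and 2 mM L-glutamine, preincubated 24 h, then given compound in DMSO. After 48 h continuous exposure, cell growth was estimated by sulforhodamine B protein assay.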

A498 = test: Growth inhibition of human A498 cells after 48 hrs by sulforhodamine B assay; details: A498, 48 h; for CC50: read-out: LC50 (the source's name)
How it was run: (§2)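 NCI 60-cell-line panel grown in RPMI-type medium with 5% fetal calf serum and 2 mM L-glutamine. Cells preincubated 24 h, then exposed continuously for 48 h to compound in DMSO at 10^-4 to 10^-8 M (five 10-fold levels). Growth read by SRB protein stain. GI50 is the concentration giving a 50% reduction in net protein increase relative to control cells.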

MCF7 [1] = test: Growth inhibition of human MCF7 cells after 48 hrs by sulforhodamine B assay; details: MCF7, 48 h; how it was run: as §2
CCRF-CEM = test: Growth inhibition of human CCRF-CEM cells assessed as cell growth at 10 uM after 48 hrs by sulforhodamine B assay; details: read-out: Activity
OVCAR-4 = test: Growth inhibition of human OVCAR4 cells after 48 hrs by sulforhodamine B assay; details: OVCAR-4, 48 h
How it was run: (§3)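 NCI 60-cell-line panel. Cells were grown in medium with 5% fetal calf serum and 2 mM L-glutamine, then preincubated 24 h in plates. Compounds were added from DMSO at five 10-fold concentrations from 100 to 0.01 µM and left on cells continuously for 48 h. Cell growth was read by sulforhodamine B protein stain. GI50 is the concentration that halves net protein increase relative to control cells.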

LOX IMVI = test: Growth inhibition of human LOXIMVI cells assessed as cell growth at 10 uM after 48 hrs by sulforhodamine B assay; details: read-out: Activity
786-0 = test: Growth inhibition of human 786-0 cells after 48 hrs by sulforhodamine B assay; details: 786-0, 48 h; how it was run: as §2
MCF7 [2] = test: Growth inhibition of human MCF7 cells assessed as cell growth at 10 uM after 48 hrs by sulforhodamine B assay; details: MCF7, 48 h, read-out: Activity
RXF 393 = test: Growth inhibition of human RXF393 cells assessed as cell growth at 10 uM after 48 hrs by sulforhodamine B assay; details: RXF 393, 48 h, read-out: Activity
HL-60(TB) = test: Growth inhibition of human HL-60(TB) cells assessed as cell growth at 10 uM after 48 hrs by sulforhodamine B assay; details: HL-60, 48 h, read-out: Activity
SK-MEL-2 = test: Growth inhibition of human SK-MEL-2 cells after 48 hrs by sulforhodamine B assay; details: SK-MEL-2, 48 h; how it was run: as §3
BT-549 = test: Growth inhibition of human BT549 cells assessed as cell growth at 10 uM after 48 hrs by sulforhodamine B assay; details: BT-549, 48 h, read-out: Activity
NCI-H23 = test: Growth inhibition of human NCI-H23 cells assessed as cell growth at 10 uM after 48 hrs by sulforhodamine B assay; details: NCI-H23, 48 h, read-out: Activity
TK-10 = test: Growth inhibition of human TK10 cells after 48 hrs by sulforhodamine B assay; details: TK-10, 48 h; for CC50: read-out: LC50 (the source's name)
How it was run: (§4)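 NCI 60-line panel. Cells were grown in medium with 5% fetal calf serum and 2 mM L-glutamine and preincubated 24 h in plates. Compound in DMSO was added at 10^-4 to 10^-8 M (five 10-fold levels), with continuous exposure for 48 h. Growth was read by SRB protein staining. GI50 is the concentration giving 50% reduction in net protein increase versus control cells.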

OVCAR-8 = test: Growth inhibition of human OVCAR8 cells assessed as cell growth at 10 uM after 48 hrs by sulforhodamine B assay; details: OVCAR-8, 48 h, read-out: Activity
HCT-116 = test: Growth inhibition of human HCT116 cells assessed as cell growth at 10 uM after 48 hrs by sulforhodamine B assay; details: HCT-116, 48 h, read-out: Activity
OVCAR-5 = test: Growth inhibition of human OVCAR5 cells after 48 hrs by sulforhodamine B assay; details: OVCAR-5, 48 h; for CC50: read-out: LC50 (the source's name); how it was run: as §3
Malme-3M = test: Growth inhibition of human MALME-3M cells after 48 hrs by sulforhodamine B assay; details: for CC50: read-out: LC50 (the source's name); how it was run: as §2
Rattus norvegicus = test: Antiinflammatory activity in Wistar rat assessed as inhibition of carrageenan-induced paw edema at 0.05 mmol/kg, po administered 30 mins prior challenge measured after 5 hrs
How it was run: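 Wistar rats of either sex, 150–175 g, fasted 16 h, 6 per group. Dosed orally at 0.05 mmol/kg, suspended in 1% CMC in water (10 ml/kg). 30 min later, 0.1 ml of 1% carrageenan in saline injected subplantar into the left hind paw. Paw volume read by plethysmometer at 0, 3 and 5 h. % inhibition = (1 − Vt/Vc) × 100 against the vehicle group.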

IGROV-1 = test: Growth inhibition of human IGROV1 cells after 48 hrs by sulforhodamine B assay; details: IGROV-1, 48 h; how it was run: as §2
ACHN = test: Growth inhibition of human ACHN cells assessed as cell growth at 10 uM after 48 hrs by sulforhodamine B assay; details: read-out: Activity
NCI-H226 = test: Growth inhibition of human NCI-H226 cells assessed as cell growth at 10 uM after 48 hrs by sulforhodamine B assay; details: NCI-H226, 48 h, read-out: Activity
SR = test: Growth inhibition of human SR cells assessed as cell growth at 10 uM after 48 hrs by sulforhodamine B assay; details: read-out: Activity; how it was run: as §1
[3] = Growth inhibition of human EKVX cells after 48 hrs by sulforhodamine B assay; details: for CC50: read-out: LC50 (the source's name); how it was run: as §2
OVCAR-3 = test: Growth inhibition of human OVCAR3 cells after 48 hrs by sulforhodamine B assay; details: OVCAR-3, 48 h; how it was run: as §3
SW-620 = test: Growth inhibition of human SW620 cells after 48 hrs by sulforhodamine B assay; details: SW-620, 48 h; for CC50: read-out: LC50 (the source's name); how it was run: as §4

SMILES: Cc1cc(O)ccc1C1=NN(c2ccc(S(C)(=O)=O)cc2)C(=O)CC1
- growth at 10 µM (M14): 49.2%
- growth at 10 µM (NCI-H522): 2.39%
- growth at 10 µM (UACC-62): 52.9%
- GI50 (A498): 2780 nM
- TGI (A498): 45.4 µM
- CC50 (A498): > 100 µM
- GI50 (MCF7 [1]): 20.7 µM
- LC50 (concentration killing 50% of cells) (MCF7 [1]): > 100 µM
- TGI (MCF7 [1]): > 100 µM
- growth at 10 µM (CCRF-CEM): 69.7%
- GI50 (OVCAR-4): 76.9 µM
- LC50 (OVCAR-4): > 100 µM
- TGI (OVCAR-4): > 100 µM
- growth at 10 µM (LOX IMVI): 67.5%
- GI50 (786-0): 92.5 µM
- LC50 (786-0): > 100 µM
- TGI (786-0): > 100 µM
- growth at 10 µM (MCF7 [2]): 82.8%
- growth at 10 µM (RXF 393): 81.2%
- growth at 10 µM (HL-60(TB)): 52.6%
- GI50 (SK-MEL-2): 3480 nM
- LC50 (SK-MEL-2): > 100 µM
- TGI (SK-MEL-2): 32.8 µM
- growth at 10 µM (BT-549): 58.2%
- growth at 10 µM (NCI-H23): 32.9%
- GI50 (TK-10): 80.5 µM
- TGI (TK-10): > 100 µM
- CC50 (TK-10): > 100 µM
- growth at 10 µM (OVCAR-8): 92.3%
- growth at 10 µM (HCT-116): 52.4%
- GI50 (OVCAR-5): 53.8 µM
- TGI (OVCAR-5): > 100 µM
- CC50 (OVCAR-5): > 100 µM
- GI50 (Malme-3M): 5.37 µM
- TGI (Malme-3M): > 100 µM
- CC50 (Malme-3M): > 100 µM
- inhibition in vivo at 50 µmol/kg (Rattus norvegicus): 52.6%
- GI50 (IGROV-1): 7.13 µM
- LC50 (IGROV-1): > 100 µM
- TGI (IGROV-1): > 100 µM
- growth at 10 µM (ACHN): 79.7%
- growth at 10 µM (NCI-H226): 93.3%
- growth at 10 µM (SR): 12.3%
- GI50 [3]: 57.9 µM
- TGI [3]: > 100 µM
- CC50 [3]: > 100 µM
- GI50 (OVCAR-3): 3410 nM
- LC50 (lethal concentration, 50% net cell kill) (OVCAR-3): > 100 µM
- TGI (OVCAR-3): 9.44 µM
- GI50 (SW-620): 3.32 µM
- TGI (SW-620): > 100 µM
- CC50 (SW-620): > 100 µM

SMILES: CCc1ccc(C2=NN(c3ccc(S(C)(=O)=O)cc3)C(=O)CC2)cc1
- growth at 10 µM (M14): 5.99%
- growth at 10 µM (NCI-H522): -1.27%
- growth at 10 µM (UACC-62): 38%
- GI50 (A498): 140 nM
- TGI (A498): 2.3 µM
- CC50 (A498): > 100 µM
- GI50 (MCF7 [1]): 3.13 µM
- LC50 (concentration killing 50% of cells) (MCF7 [1]): > 100 µM
- TGI (MCF7 [1]): > 100 µM
- growth at 10 µM (CCRF-CEM): 15.3%
- GI50 (OVCAR-4): 0.01 µM
- LC50 (OVCAR-4): > 100 µM
- TGI (OVCAR-4): > 100 µM
- growth at 10 µM (LOX IMVI): 35%
- GI50 (786-0): 5.13 µM
- LC50 (786-0): > 100 µM
- TGI (786-0): 80.3 µM
- growth at 10 µM (MCF7 [2]): 26%
- growth at 10 µM (RXF 393): 27.4%
- growth at 10 µM (HL-60(TB)): 6.73%
- GI50 (SK-MEL-2): 900 nM
- LC50 (SK-MEL-2): > 100 µM
- TGI (SK-MEL-2): > 100 µM
- growth at 10 µM (BT-549): 21.9%
- growth at 10 µM (NCI-H23): -4.83%
- GI50 (TK-10): 8.31 µM
- TGI (TK-10): > 100 µM
- CC50 (TK-10): > 100 µM
- growth at 10 µM (OVCAR-8): 39.1%
- growth at 10 µM (HCT-116): 15.7%
- GI50 (OVCAR-5): 8.51 µM
- TGI (OVCAR-5): > 100 µM
- CC50 (OVCAR-5): > 100 µM
- GI50 (Malme-3M): 6.8 µM
- TGI (Malme-3M): > 67.6 µM
- CC50 (Malme-3M): > 100 µM
- inhibition in vivo at 50 µmol/kg (Rattus norvegicus): 65.7%
- GI50 (IGROV-1): 1.48 µM
- LC50 (IGROV-1): > 100 µM
- TGI (IGROV-1): 55.2 µM
- growth at 10 µM (ACHN): 46%
- growth at 10 µM (NCI-H226): 69.1%
- growth at 10 µM (SR): 4.42%
- GI50 [3]: 4.19 µM
- TGI [3]: 96.7 µM
- CC50 [3]: > 100 µM
- GI50 (OVCAR-3): 930 nM
- LC50 (lethal concentration, 50% net cell kill) (OVCAR-3): > 100 µM
- GI50 (SW-620): 43.1 µM
- TGI (SW-620): > 100 µM
- CC50 (SW-620): > 100 µM
